Compound activity (PubChem)
DNA FID counter = compounds displacing fluorescent DNA intercalator, primary screen, artefact control for HCV NS3 helicase inhibitor project, biochemical, FID fluorescence. inhibition, % at 7.9 µM. 0.17% of 290,000 active. AID 1845, 2009. DNA fluorescent intercalator displacement; in the data active = inhibition above about 37%;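 note: 0% = vehicle and 100% = reference compound; higher means more ethidium bromide displaced from hairpin DNA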
GRK2 aptamer HTS = compounds blocking aptamer binding on GRK2 – biochemical, human GRK2, bead flow cytometry, HTS, primary screen; inhibition of aptamer binding, % at 10 µM; 0.59% of 330,000 active; FAM-aptamer displacement from GRK2;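 active = inhibition of aptamer binding above 40%, roughly 3 SD of noise, on plates passing a quality check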;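 note: median bead fluorescence of bound FAM aptamer so fluorescent compounds give negative values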
GPR7 antag = GPR7 receptor antagonists, primary screen, cell-based, fluorescence, single concentration. Neuropeptides B/W receptor type 1 (Homo sapiens), P48145. GPR7-expressing cells, fluorescence antagonist assay. inhibition, % at 4.4 µM. 1.1% of 290,000 active; in the data active = inhibition above about 16%, passing the limit was not always enough;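 note: cells stimulated with the agonist NPW; 0% = agonist with vehicle and 100% = vehicle without agonist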
DAGLB inh = DAGLB lipase inhibitors, primary screen, biochemical, fluorescence, HTS | Diacylglycerol lipase-beta (Homo sapiens), Q8NCG7 | HEK293T DAGLB membrane lysate, EnzChek fluorogenic substrate | inhibition, % at 5.17 µM | 0.059% of 340,000 active; in the data active = inhibition above about 34%;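 note: 0% = enzyme with vehicle and 100% = wells lacking enzyme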
Target sequence (Q8NCG7 whole entry, looked up): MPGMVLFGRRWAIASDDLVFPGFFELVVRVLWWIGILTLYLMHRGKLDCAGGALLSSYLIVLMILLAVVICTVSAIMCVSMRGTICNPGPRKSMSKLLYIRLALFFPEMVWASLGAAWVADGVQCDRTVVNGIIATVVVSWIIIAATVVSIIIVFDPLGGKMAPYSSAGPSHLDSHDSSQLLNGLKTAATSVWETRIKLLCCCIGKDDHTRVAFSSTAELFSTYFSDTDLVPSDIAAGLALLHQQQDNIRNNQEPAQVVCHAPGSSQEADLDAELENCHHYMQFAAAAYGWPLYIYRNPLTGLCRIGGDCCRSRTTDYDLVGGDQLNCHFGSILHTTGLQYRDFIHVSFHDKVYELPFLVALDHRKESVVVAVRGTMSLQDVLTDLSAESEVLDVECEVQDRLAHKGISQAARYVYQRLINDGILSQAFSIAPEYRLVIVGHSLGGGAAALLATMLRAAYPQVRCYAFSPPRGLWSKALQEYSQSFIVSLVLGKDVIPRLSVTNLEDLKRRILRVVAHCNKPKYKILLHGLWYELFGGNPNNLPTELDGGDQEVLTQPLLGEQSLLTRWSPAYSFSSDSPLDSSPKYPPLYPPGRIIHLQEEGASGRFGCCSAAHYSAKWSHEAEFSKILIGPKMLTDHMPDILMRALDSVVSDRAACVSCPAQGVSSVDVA
core dimer inh = inhibitors of HCV core protein dimerization, primary screen, biochemical, TR-FRET, high-throughput; 0.33% of 300,000 active; inhibition, % at 5 µM; TR-FRET GST/Flag-core106 dimerization, 1536-well; AID 1899, 2009;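 active = inhibition above the mean of all tested compounds plus 3 SD, set per screening campaign, cut at about 45% in these data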
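System: GST/Flag-tagged HCV core106 proteins. Incubation: compound-protein-antibody incubation 4 h at 22.5 °C. Technique: HTRF with 340 nm excitation, 617/671 nm emission. Medium: KF-containing HEPES buffer, pH 7.45, DTT, CHAPS, BSA. Read-out: inhibition (%) from 671 over 617 nm ratio. Also added: Eu(K)-anti-GST 90 ng/mL plus XL665-anti-Flag 1 µg/mL.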
HCV NS3 hel inh = inhibitors of HCV NS3 helicase, primary screen, biochemical, Cy5 molecular beacon fluorescence; NS3 helicase DNA unwinding; inhibition, % at 10.9 µM; 0.56% of 290,000 active; Hepatitis C virus NS3 helicase;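 active = inhibition above the mean of all tested compounds plus 3 SD, set per campaign, cut at about 35% in these data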;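 note: 0% = DMSO wells and 100% = thioflavine S control wells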
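assay system = NS3 helicase fragment of HCV | buffer or medium = MOPS pH 6.5, MgCl2, DTT, Tween20, BSA | timing = 60 min unwinding reaction at 25 °C after ATP addition | signal = Cy5 beacon fluorescence read at start and 1 h | read-out basis = % inhibition of unwinding | control set = low DMSO, high thioflavine S at 110 µM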
GRK2 inh confirm = GRK2 aptamer-displacing inhibitors, retest, confirmation, biochemical, cherry pick 1, bead flow cytometry; shares compounds with GRK2 aptamer HTS; bead-bound GRK2, FAM-aptamer displacement; aptamer displacement, % at 10 µM; 4% of 2,000 active;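 active = aptamer displacement above 40%, near three times the noise of non-fluorescent compounds, on plates passing quality checks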;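 note: negative values mostly reflect intrinsic compound fluorescence rather than true enhancement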
Aptamer quench = counter-screen for GRK2 aptamer inhibitors: fluorescent aptamer quenchers. shares compounds with GRK2 aptamer HTS. Fluorescent RNA aptamer beads, quenching, flow cytometry; hits give high values. fluorescence change (kMESF span), kMESF (no concentration beside the values). 110 tested, under 10 active. AID 504521;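 active = compounds whose bead fluorescence drops by more than 37 kMESF across the dose range, marking them as dye quenchers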
FAM quench CP1 = aptamer fluorescence quenching in GRK2 counter-screen; shares compounds with GRK2 aptamer HTS; Carboxyfluorescein RNA aptamer on beads, flow cytometry quenching; hits give low values; fluorescence response (% of DMSO), % at 10 µM; 2,000 tested, under 10 active; AID 504580;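 active = compounds that quench the bead-bound fluorescent RNA probe, cutting fluorescence to under half of the solvent control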;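 note: counterscreen run without GRK2 so only probe quenching by compound is measured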
GRK2 confirm 2 = GRK2 aptamer-displacing inhibitors, hit retest, confirmation, biochemical, cherry pick 2, bead flow cytometry; shares compounds with GRK2 aptamer HTS; 360 tested, under 10 active; AID 504782, 2011; bead-bound GRK2, FAM-aptamer displacement; inhibition of aptamer binding, % at 10 µM;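 active = inhibition of aptamer binding above 40%, about triple the noise seen with nonglowing compounds, on plates passing quality control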;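 note: negative values mostly come from compounds that fluoresce themselves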
FAM quench SP = aptamer fluorescence quenching in GRK2 counter-screen; fluorescence response vs DMSO, % at 10 µM; shares compounds with GRK2 aptamer HTS; 360 tested, under 10 active; carboxyfluorescein RNA aptamer beads, flow cytometry quenching; hits give low values;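 active = response vs DMSO under 50%, meaning signal dropped by over half, treated as fluorescence quencher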;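 note: labelled aptamer on streptavidin beads without GRK2 as a quench counter-screen; 100% = bead fluorescence of DMSO wells and lower means quenching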
An asterisk follows results filed as active; . = no result shown. An excerpt weighted towards active compounds, which were near 2.2% of everything screened.

SMILES	DNA FID counter	GRK2 aptamer HTS	GPR7 antag	DAGLB inh	core dimer inh	HCV NS3 hel inh	GRK2 inh confirm	FAM quench CP1	others
COCCn1nnnc1C(C(C)C)N1CCSCC1 (centres undefined)	1	0	6	0	-7	5	.	.
CC(=O)CSc1nc2cc3c(cc2cc1C#N)OCCO3	1	60*	-10	-11	-22	6	.	.	GRK2 confirm 2=4;FAM quench SP=100
Cc1ccc(C(=O)NCCCNCCCN(C)C)cn1	19	0	-9	-1	-3	-10	.	.
CCOC(=O)C1CCCN(CCC(C)c2ccccc2)C1 (centres undefined)	12	78*	-3	2	-1	7	2	102
CC(C)n1cnc2c(NCc3ccccc3)cc(N[C@H](C)CO)cc21	.	0	.	-4	.	.	.	.
Cc1occc1C(=O)N/N=C/C(Br)=C/c1ccccc1	-7	39	-6	-4	-9	-5	1	94
COc1ccc(CCN(C)C2CCCN(S(=O)(=O)c3ccc(C)cc3)C2)cc1OC (centres undefined)	3	0	-12	0	5	-7	.	.
O=C1NC(Cc2ccc(O)cc2)c2nc3cc(Cl)ccc3c(=O)n2-c2cc(Cl)ccc21 (centres undefined)	.	.	.	5	.	.	.	.
CCOc1cccc(/C(O)=C2/C(=O)C(=O)N(CCOC)C2c2ccco2)c1 (centres undefined)	-8	47*	-3	-1	7	7	10	111
CCN(CC)c1ccc(/C=N/NC(=O)c2cccc(S(=O)(=O)Nc3ccccc3OC)c2)cc1	-15	2	-12	3	2	-8	.	.
O=c1cc(CSc2nnc(NC3CCCCC3)s2)nc2sccn12	-27	0	-2	0	2	-2	.	.
CC(C)NC(=O)CC1(C(=O)NCc2ccc(Cl)cc2)CCCC1	-8	50*	4	-1	-4	10	.	.	GRK2 confirm 2=-1;FAM quench SP=104
Cc1ccc(NC(=O)C2CCCN(C(=O)NCc3ccccc3)C2)c(C)c1 (centres undefined)	-20	5	-2	-1	-2	1	.	.
Cc1ccc(S(=O)(=O)NCCOC(=O)Nc2sc(=S)n(C)c2C)cc1	-2	96*	-5	1	-10	-3	-5	102
Cc1sc2nc(SCC(=O)N3CCOCC3)[nH]c(=O)c2c1-c1ccccc1	-40	93*	-14	4	3	8	.	.	GRK2 confirm 2=4;FAM quench SP=100
O=C(O)c1cccc(-n2cccc2/C=C2\NC(=O)N(Cc3ccc(F)cc3)C2=O)c1	-34	13	-3	8	3	14	.	.
CCOc1ccc(NC(=O)c2ccc(N3CC4CC(C3)c3cccc(=O)n3C4)c(N)c2)cc1 (centres undefined)	-50	93*	-2	0	-1	-6	0	100
Cc1ccccc1-n1ncc2c1CC(C)(C)CC2NC(=O)c1cn[nH]c1C (centres undefined)	-43	0	-11	1	-2	2	.	.
COc1ccc(Cc2cc(NCc3ccccc3)c3ncn(C(C)C)c3c2)cc1	.	97*	.	6	.	.	.	.	GRK2 confirm 2=-24;FAM quench SP=101
CCc1cccc(NC(=O)C2CCCN(c3ncnc4c3nc3n4CCCCC3)C2)c1 (centres undefined)	-62	0	-3	-8	8	-17	4	102
CCC(=O)c1cc2c(C)cc(=O)oc2c(C)c1OC(=O)C(C)C	-10	1	-9	-2	5	-5	.	.
NCCCC[C@@H](C(=O)NCCCCCCCCCCC(=O)N1CCNCC1)n1cc(CCCC(=O)O)nn1	.	3	.	-3	5	.	.	.
COc1ccccc1S(=O)(=O)n1cc(Cc2ccccc2)c(N)n1	-17	74*	-10	-4	-3	20	-11	97
CC(=O)c1c(C)[nH]c(C(=O)CN2C(=O)NC(C)(c3ccc(C)cc3)C2=O)c1C (centres undefined)	-17	54*	20*	-1	4	-1	-2	103
O=C(COC(=O)Cc1cccc(C(F)(F)F)c1)NCc1ccco1	.	57*	.	-2	.	.	32	99
SMILES	DNA FID counter	GRK2 aptamer HTS	GPR7 antag	DAGLB inh	core dimer inh	HCV NS3 hel inh	GRK2 inh confirm	FAM quench CP1	others
O=C(c1ccc(NS(=O)(=O)c2ccc(F)cc2)cc1)N1CCCCC1	.	0	.	-3	2	.	.	.
OC(c1ccccc1)C(O)C(c1ccccc1)N1CCCCC1 (centres undefined)	.	.	.	-1	.	.	.	.
COc1ccc([C@@H]2CC=C(C(=O)O)[C@H](c3ccc(Cl)cc3)N2S(=O)(=O)c2ccc(Cl)cc2)cc1	.	49*	.	2	-1	.	-6	101
C/C(=C\C(=O)c1ccc(C)cc1)Nc1cccc(O)c1	2	34	1	0	4	-1	1	100
CCc1ccccc1N(CC(=O)N1CCc2ccccc2C1)S(C)(=O)=O	-36	0	6	1	-8	10	.	.
CC1Sc2ccc(S(=O)(=O)CCC(=O)NCc3ccc(Cl)cc3)cc2NC1=O (centres undefined)	-30	48*	2	2	-8	3	2	103	GRK2 confirm 2=31;FAM quench SP=98
COc1ccc(OC)c(N(C(=O)c2snc(C(N)=O)c2N)C(C(=O)NCC2CCCO2)c2ccc3ncccc3c2)c1 (centres undefined)	-40	50*	2	-4	-4	7	7	102
O=C1CC(=O)NC(SCC(=O)Nc2ccccc2[N+](=O)[O-])=N1	-13	43*	-3	4	9	14	.	107
O=C(CCC1CCCN(C(=O)CCN2CCCCC2=O)C1)NCc1ccccc1F (centres undefined)	-9	17	0	-1	-3	-11	-5	101
COc1ccc2nc(SCC(=O)NCc3ccc(OC)c(OC)c3)[nH]c2c1	-8	0	2	0	9	17	.	.
